In the library only some 3.5% were active in any assay of this set; here they are far more common.
RGS4 act = potentiators or activators of RGS4; B-score at 10 µM; HEK293 M3R/inducible RGS4, carbachol calcium flux Fluo4; active compounds read low; 0.92% of 310,000 active;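 active means B-score of the integrated calcium signal more than 4 SD below the library mean, with starting fluorescence not abnormally high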;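 further: negative B-score means reduced calcium response which marks RGS4 activation or potentiation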
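Reagent: ECmax carbachol challenge; Test system: M3R-expressing HEK293 line, RGS4 induced by doxycycline; Schedule: overnight RGS4 induction, 30 min dye load 37 °C, 20 min compound RT; Detection: calcium dye Fluo4 fluorescence; Read-out: Agonist-evoked peak-minus-minimum fluorescence over baseline, integrated ratio, B score.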
MrgX1 antagonist = blocks BAM8-22 activation of human MrgX1 receptor | 1.3% of 310,000 active | B-score at 10 µM | MRGX1-HEK293 calcium flux, Fluo-4, BAM8-22 antagonism; active compounds read low;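 active means calcium-response B-score plate-corrected more than 3 library SD below zero, starting fluorescence within 5 deviations, no agonist response on first addition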;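 further: peak minus trough fluorescence over baseline after final BAM8-22 challenge near maximal dose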
Target sequence (Q96LB2 whole entry, looked up): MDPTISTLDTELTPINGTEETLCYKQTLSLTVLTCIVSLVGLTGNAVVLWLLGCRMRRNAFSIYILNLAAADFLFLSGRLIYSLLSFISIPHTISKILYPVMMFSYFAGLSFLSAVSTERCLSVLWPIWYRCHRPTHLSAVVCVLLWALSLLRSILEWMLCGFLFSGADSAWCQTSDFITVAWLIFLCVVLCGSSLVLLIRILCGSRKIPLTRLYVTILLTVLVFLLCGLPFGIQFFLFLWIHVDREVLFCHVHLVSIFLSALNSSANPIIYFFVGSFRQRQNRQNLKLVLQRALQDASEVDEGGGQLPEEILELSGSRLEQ
RGS4 block = inhibitors of human RGS4. P49798. HEK293 M3R/RGS4 inducible, Fluo-4 calcium flux; active compounds read high; triggered by carbachol at its EC20. B-score at 10 µM. 0.45% of 310,000 active. AID 463165;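 active means B-score, a plate-corrected calcium signal, over three deviations above library mean, with baseline fluorescence within five deviations of library mean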;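 further: RGS4 expression induced by doxycycline in cells with stable M3 receptor; B-score is computed from the integrated fluorescence ratio over baseline after carbachol; higher B-score means a larger calcium signal and so more RGS4 inhibition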
MrgX1 allo act = human MrgX1 positive allosteric modulation, primary screen. MrgX1-HEK293, Fluo-4 calcium flux, FDSS; active compounds read high. B-score at 10 µM. AID 588675. 0.63% of 310,000 active;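 active means plate-corrected calcium response at least 3 library SD above typical, normal starting fluorescence, not activating the receptor alone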;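 further: compound read alongside a low EC10 to EC30 dose of BAM8-22 agonist; peak minus trough fluorescence over baseline measured at the second addition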
MrgX1 agonist = activates human MrgX1 receptor signaling. Q96LB2. MrgX1-HEK293 cells, Fluo-4 calcium fluorescence, agonist mode; active compounds read high. B-score at 10 µM. 0.44% of 310,000 active;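 active means calcium response B-score plate-corrected fluorescence ratio at least 3 library SD, with starting fluorescence B-score inside 5 SD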
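Assay system: stable human MrgX1 HEK293 cell line. Quantity: 15,000 cells per well. Schedule: cells plated overnight, dye loaded 0.5 h 37 °C, 0.5 h room temperature. Detection: Fluo-4 NW calcium-flux fluorescence, kinetic read. Read-out basis: peak-minus-minimum fluorescence over baseline, converted to B scores. Control set: positive and negative control wells on each plate.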
RGS4 activ val = confirmation of RGS4 activators | shares compounds with RGS4 act | HEK293 M3R/RGS4 inducible, carbachol calcium flux Fluo4 | inhibition, % at 10 µM | 89% of 1,100 active;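 active means inhibition above 3 SD of the buffer control wells, cut at about 41% in these data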;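 further: signal is the integrated peak-minus-minimum Fluo4 fluorescence over baseline ratio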
RGS4 act ctr = RGS4 activator counter-screen hit in non-induced cells; AID 602283; inhibition, % at 10 µM; shares compounds with RGS4 act; HEK293 M3R non-induced RGS4, Fluo4 calcium flux; after carbachol challenge at its EC90; 82% of 1,100 active;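 active means inhibition exceeding 3 SD of buffer-only control wells, cut at about 26% in these data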;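 further: percent drop in integrated peak-minus-baseline over baseline Fluo4 ratio after carbachol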
The depositor's hits bear a star; i = inactive; x = not tested or not shown.

SMILES | RGS4 act | MrgX1 antagonist | RGS4 block | MrgX1 allo act | MrgX1 agonist | RGS4 activ val | RGS4 act ctr
CCCCNc1c2c3c(cccc3n(C)c1=O)C(=O)c1ccccc1-2 | -11.6* | i | i | i | i | 100.0* | 96.8*
C=CCc1cc2c(oc(=O)c3ccccc32)c(C)c1O | -8.98* | i | i | i | i | 49.0* | 83.8*
CC1(C(O)(C#CC[N+]2(C)CCCCC2)c2ccccc2)CCCC1 (stereo not given) | -15.5* | i | i | i | i | 91.5* | 94.8*
CC1=CC2=NC(=O)/C(=C/c3cccn3Cc3ccccc3)C(=N)N2O1 | i | i | i | i | i | x | x
Cc1ccccc1C(=O)N/N=C/c1ccc([N+](=O)[O-])s1 | i | i | i | i | i | x | x
Cc1cccn2c(=O)c(C=O)c(N3CCSCC3)nc12 | i | i | i | i | i | x | x
C=CCOC(=O)C1=C[C@@H](c2cn(C(C)=O)c3ccccc23)C[C@@H](OCc2ccc(CO)cc2)O1 | i | i | i | i | i | x | x
COC(=O)c1cc2ccsc2n1Cc1nc(-c2ccc(OC)cc2)oc1C | -11.2* | i | i | i | i | 92.5* | 79.3*
O=C(CC1CCS(=O)(=O)C1)NC1CCCCC1 (stereo not given) | -9.32* | i | i | i | i | 0.0 | 0.0
CC(=O)NC(CC(=O)O)c1ccccc1 (stereo not given) | i | i | i | i | i | x | x
COc1ccc(Cl)cc1S(=O)(=O)N1CCCC(C(=O)N2CCCC2)C1 (stereo not given) | i | i | i | i | i | x | x
CCOC(=O)c1cc(C)nc(N2CCCCC2)c1C#N | -11.3* | i | i | i | i | 0.0 | 0.0
CCOC(=O)N1CCC(NC(=O)c2cnn3c(C(F)(F)F)cc(-c4cccc(OC)c4)nc23)CC1 | -8.38* | i | i | i | i | 0.0 | 0.0
CC(OC(=O)Cc1c(F)cccc1Cl)C(=O)NC1(C#N)CCCCC1 (stereo not given) | i | i | i | i | i | x | x
OCC1(Cc2ccccc2Cl)CCN(C/C=C/c2ccccc2)CC1 | -9.22* | i | i | i | i | 93.5* | 82.8*
Cc1ccc(NC(=S)NC2CCSc3ccccc32)cc1C (stereo not given) | -8.75* | i | i | i | i | 92.0* | 92.8*
Cc1nc(N2CCN(c3ccccn3)CC2)c2c(C)c(C(=O)Nc3ccc(F)cc3F)sc2n1 | -8.96* | i | i | i | i | 80.5* | 26.8*
CC(=O)Nc1ccc(S(=O)(=O)N2CCN(C(=O)c3ncoc3-c3ccccc3C)CC2)cc1 | i | i | i | i | i | x | x
Cc1ccccc1N1CCN(CCC(=O)Nc2ccc(F)cc2)CC1 | i | i | i | i | i | x | x
COc1ccc(C(=O)NCCS(=O)(=O)NC2CCCC2)cc1 | i | i | i | i | i | x | x
CCc1c(C(=O)NNC(=O)Nc2ccc3c(c2)OCO3)csc1C | i | i | i | i | i | x | x
Cc1c(O)c(CN2CCCC2)cc2c1oc(=O)c1ccccc12 | i | i | i | i | i | x | x
COc1ccc(-n2nc3c(c2NC(=O)CCl)CSC3)cc1 | i | i | i | i | i | x | x
O=[N+]([O-])c1ccc(NC(=S)N2CCc3ccccc3C2)cc1 | i | i | i | i | i | x | x
O=C(Nc1c(F)cccc1F)c1cnc(N2CCN(c3ccccn3)CC2)c2ccccc12 | i | i | i | i | i | x | x
COC(=O)c1ccccc1NC(=O)c1ccc(COc2cc(C)cc(C)c2)o1 | -8.11* | i | i | i | i | 46.0* | 0.0
